Rows were chosen to be rich in hits. Some 2.9% of all compounds tested hit in one or more screens of this group.
TAG inh: inhibitors of triacylglycerol accumulation. H9c2 cells, Nile Red lipid (TAG) fluorescence; cells loaded with 200 µM oleic acid. inhibition, % at 12.5 µM. actives 0.66% (n = 230,000). AID 651582;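 active means pattern-corrected inhibition of lipid staining of at least 50% with the nuclear-stain viability signal not falling by more than 50%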;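 further: 0% = DMSO wells and 100% = triacsin C control wells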
Calb FLC: C. albicans growth modulation with fluconazole; C. albicans CaCi-2 + fluconazole, Alamar Blue growth, 48 h; growth inhibition, % (concentration not given with the values); actives 0.57% (n = 300,000);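 active means growth inhibition above about 58% in most replicates, limit read from the data, passing the limit was not always enough; inconclusive means exactly half the replicates above a set limit; inactive means most replicates below a set limit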;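 further: all wells also contain fluconazole at 8 µg/ml as a sub-toxic cotreatment; 0% = median of DMSO wells and 100% = median of geldanamycin control wells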
Efflux pump mplx: antifungal efflux pump inhibition, Nile Red retention | actives 0.44% (n = 330,000) | inhibition, % at 10 µM | S. cerevisiae Candida pump triplex;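 active means plate passing quality check with inhibition over a set limit, or well fluorescence over plate mean plus 4 SD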;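 further: Nile Red retained in pooled yeast measured as flow cytometry median fluorescence; 0% = buffer negative control and 100% = Enniatin B positive control; higher means more Nile Red kept so more efflux inhibition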
GalR3 antag: blocks the human galanin receptor 3. AID 651719. inhibition, % at 3 µM. O60755. actives 0.44% (n = 360,000). HEK293 GalR3-CNG cAMP membrane potential fluorescence; galR3 body fused to GalR1 C-terminus;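 active means inhibition above the screen-wide average plus 3 SD, cut at about 13% in these data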;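 further: forskolin and galanin both at EC90 stimulate the cells; cAMP rise reported by CNG channel membrane potential dye signal; 0% = forskolin plus galanin with DMSO and 100% = forskolin alone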
Target sequence (O60755 1-299 limits assumed): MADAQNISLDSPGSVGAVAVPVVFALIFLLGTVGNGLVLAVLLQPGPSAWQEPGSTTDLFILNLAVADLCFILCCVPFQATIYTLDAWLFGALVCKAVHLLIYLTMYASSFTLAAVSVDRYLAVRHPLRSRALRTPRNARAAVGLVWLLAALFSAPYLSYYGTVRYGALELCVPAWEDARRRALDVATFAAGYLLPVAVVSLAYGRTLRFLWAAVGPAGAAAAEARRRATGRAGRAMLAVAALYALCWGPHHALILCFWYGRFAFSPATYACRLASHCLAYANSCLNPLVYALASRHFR
MC4R antag cAMP: human MC4R antagonism in cAMP assay; P32245; MC4R-expressing cells, MTII-stimulated cAMP, LANCE TR-FRET; inhibition, % at 6.5 µM; actives 0.48% (n = 360,000);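 active means inhibition above its plate's cutoff, the mean of tested wells on that plate plus 3 SD, cut at about 29% in these data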;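 further: 0% = Melanotan II alone and 100% = Melanotan II plus saturating MCL0020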
Target sequence (P32245 whole entry, looked up): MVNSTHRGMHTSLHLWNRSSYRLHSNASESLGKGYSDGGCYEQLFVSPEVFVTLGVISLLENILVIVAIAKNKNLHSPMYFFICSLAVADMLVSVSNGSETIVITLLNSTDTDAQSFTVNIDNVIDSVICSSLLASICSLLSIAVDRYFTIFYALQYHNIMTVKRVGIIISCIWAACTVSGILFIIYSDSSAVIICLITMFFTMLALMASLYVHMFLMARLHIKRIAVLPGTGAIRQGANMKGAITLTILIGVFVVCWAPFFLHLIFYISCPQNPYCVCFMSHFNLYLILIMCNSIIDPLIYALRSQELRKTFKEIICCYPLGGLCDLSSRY
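Assay system: U2OS cells stably expressing human melanocortin 4 receptor (MC4R) / Dosing: 6.5 µM / Timing: compound 30 min, challenge 1 h, detection 1 h / Measured by: Eu-cAMP/anti-cAMP TR-FRET, emission 671 nm / Replicates: singlicate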
MC4R barr agon: agonists of human melanocortin 4 receptor (MC4R) beta-arrestin. P32245. activation, % at 8.9 µM. U2OS MC4R beta-arrestin complementation, luminescence; percent of melanotan II response, DMSO zero. actives 0.98% (n = 360,000);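 active means activation above a per-plate cutoff, the mean activation of sample wells on that plate plus 3 SD, cut at about 8% in these data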
Cmpd fluor yeast: counter-screen for efflux pump inhibitors: compound fluorescence; shares compounds with Efflux pump mplx; S. cerevisiae AD/pABC3, flow cytometry; fluorescence ratio to DMSO, % at 10 µM; actives 4% (n = 1,700); AID 588517;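 active means fluorescence ratio to DMSO above its plate's cutoff, the plate mean ratio plus 5 SD, cut at about 210% in these data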;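 further: unstained yeast with no Nile Red so the signal is compound autofluorescence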
Mdr1 pump inh: Candida Mdr1 efflux pump inhibition. shares compounds with Efflux pump mplx. S. cerevisiae AD/CaMDR1, Nile Red efflux, flow cytometry. inhibition, % at 10 µM. actives 1% (n = 1,700). AID 588518; in the data active means inhibition above about 26%;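 further: 0% = DMSO vehicle and 100% = reference inhibitor; higher means more Nile Red retained so more efflux inhibition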
Cdr2 pump inh: blocks the Candida albicans Cdr2 efflux pump in yeast. shares compounds with Efflux pump mplx. S. cerevisiae AD/CaCDR2, Nile Red retention, flow cytometry. Nile Red retention ratio vs DMSO, % at 10 µM. actives 4% (n = 1,700). AID 588520; in the data active means Nile Red retention ratio vs DMSO above about 190%;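 further: higher ratio means more blocking of Cdr2 efflux of the dye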
Cdr1 pump inh: inhibitors of Candida albicans Cdr1 efflux pump; shares compounds with Efflux pump mplx; S. cerevisiae AD/CaCDR1, Nile Red efflux, flow cytometry; inhibition, % at 10 µM; actives 1% (n = 1,700); AID 588522;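 active means inhibition above the screen-wide mean plus twice its standard deviation, cut at about 32% in these data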
An asterisk follows results filed as active; ? = inconclusive; . = no result shown; + = active, no number.

SMILES | TAG inh | Calb FLC | Efflux pump mplx | GalR3 antag | MC4R antag cAMP | MC4R barr agon | Cmpd fluor yeast | Mdr1 pump inh | Cdr2 pump inh | Cdr1 pump inh
CNC(=O)c1cccc(NC(=O)C(C)c2ccc3cc(OC)ccc3c2)c1 (configuration not stated) | . | 14 | 1 | -6 | 6 | -2 | . | . | . | .
C[C@@]12C(=O)Nc3ccc(F)cc3C(=O)N1[C@H]1c3cc(Cl)ccc3OC[C@@H]1[C@@H]2c1ccccc1 | 24 | . | 0 | -3 | 5 | -1 | 128 | 0 | 127 | 0
CCCCCCSc1cccc(-c2nc3ccc(Cl)cn3c2NCCCC)c1 | 2 | . | . | -3 | -3 | 2 | . | . | . | .
C[C@@H]1CN([C@H](C)CO)S(=O)(=O)c2ccc(C#CC3CCCC3)cc2O[C@H]1CN(C)C(=O)Cc1ccccc1 | 7 | . | . | -4 | 21 | 0 | . | . | . | .
CC(=O)N1CCC(C(=O)N2c3ccccc3N=C(c3ccc(C(F)(F)F)cc3)C2C(=O)NC(C)C)CC1 (configuration not stated) | . | . | . | -7 | . | . | . | . | . | .
Cc1cccc(C(=O)Nc2nnc(SCC(=O)Nc3ccc4c(c3)oc3ccccc34)s2)c1 | . | 2 | 4.2* | -2 | 1 | 9.4* | 92 | 0 | 114 | 0
O=[N+]([O-])c1ccc(SN2CCCCC2)c([N+](=O)[O-])c1 | . | . | . | -5 | . | . | . | . | . | .
CCc1nc2c(OCCn3cccc3)cccn2c1N(C)C(=O)c1ccc(C)cc1 | -17 | . | . | -2 | 8 | 3 | . | . | . | .
CCc1c(C(=O)Nc2ccc(C)c(C)c2)[nH]c(C)c1C(C)=O | . | 2 | 0 | -5 | 2 | 0 | . | . | . | .
CN(C)CCCn1c(N)c(C#N)c2nc3ccccc3nc21 | -1 | -1 | 0 | -5 | -1 | -1 | . | . | . | .
CCOc1ccccc1NC(=O)c1nc(S(=O)(=O)Cc2cccc(C)c2)ncc1Cl | . | 5 | 0 | 1 | 22 | -2 | . | . | . | .
CC/C(O)=C(\C#N)c1nnc2n1CCCCC2 | . | -5 | 6.7* | -6 | 7 | -2 | 106 | 0 | 95 | 0
O=C1c2cc(Cl)ccc2OC2(CCNCC2)C12CC(c1ccc(Cl)cc1)=NO2 (configuration not stated) | -6 | -24 | . | . | 1 | 3 | 121 | 1 | 114 | 0
CN(CC(=O)Nc1ccc(Cl)c(C(F)(F)F)c1)C(=O)CCCNC(=O)c1ccc(Cl)cc1 | 4 | . | 0 | -7 | 1 | 0 | . | . | . | .
COc1cc(OC)cc(C(=O)Nc2sc3c(c2C(N)=O)CCC3)c1 | . | 0 | 1.4* | -10 | 1 | 2 | 107 | 0 | 100 | 0
CN(CCC#N)C(=O)COC(=O)c1ccc2c(c1)C(=O)N(C1CCCCC1)C2=O | 0 | 0 | 6.2* | -3 | 3 | -2 | 106 | 0 | 106 | 0
CCN1/C(=C/c2ccc3cc(C)ccc3[n+]2CC)Sc2ccc3sccc3c21 | -109 | 101* | 3.6* | . | -6 | 14* | + | 3 | 106 | 1
COc1ccc(NC(=O)CN(C)C(=O)c2cccc(S(=O)(=O)N3CCN(Cc4ccccc4)CC3)c2)cc1 | -24 | 1 | 0 | . | 0 | -1 | . | . | . | .
Cc1c(OC(C)C(=O)NCc2ccccn2)ccc2c3c(c(=O)oc12)CCCC3 (configuration not stated) | . | 4 | 1.8* | 4 | 7 | -1 | 101 | 0 | 79 | 0
CCc1nc(N)c(C#N)c(-c2ccc(F)cc2)c1C | . | 7 | 0 | -2 | 0 | 7 | . | . | . | .
COc1ccccc1CCNC(=O)C1CC(=O)N(c2ccccc2F)C1 (configuration not stated) | -3 | . | . | -2 | 12 | 2 | . | . | . | .
CNC(=S)Nc1ccc(C)cc1 | . | -1 | 11* | 0 | 4 | -2 | 100 | 0 | 102 | 0
COc1ccccc1-c1cn[nH]c1-c1ccc(OCc2ccccc2)cc1O | -15 | -1 | 0 | -5 | 3 | 8 | . | . | . | .
Cc1ccc2c(c1)C(=O)N1[C@H]3c4cc(Cl)ccc4OC[C@@H]3[C@H](c3ccccc3)[C@]1(C)C(=O)N2 | -11 | . | 0 | -7 | 11 | 0 | 100 | 0 | 99 | 0
CCC1(C)CC(C#N)(C#N)C(=O)NC1=O (configuration not stated) | . | . | . | -8 | . | . | . | . | . | .
SMILES | TAG inh | Calb FLC | Efflux pump mplx | GalR3 antag | MC4R antag cAMP | MC4R barr agon | Cmpd fluor yeast | Mdr1 pump inh | Cdr2 pump inh | Cdr1 pump inh
COc1cc(OC)c(NS(=O)(=O)c2ccc(Cl)c(C(=O)OC(C)C(=O)N3CCCC3)c2)cc1Cl (configuration not stated) | . | 8 | 7.6* | -5 | 5 | 2 | 101 | 0 | 91 | 0
COc1ccc(CC(=O)Nc2c3c(nn2C(C)(C)C)CS(=O)C3)cc1 (configuration not stated) | 10 | -10 | 1.8* | 6 | 7 | -1 | 114 | 0 | 100 | 0
CCCCCCCCCCOC(=O)Cn1c(COc2ccc(Cl)cc2)[n+](C)c2ccccc21 | . | ? | 3.1* | -7 | 22 | 17* | 115 | 0 | 222* | 0
COc1cc(NC(=O)c2ccc(N)nc2)cc(C(=O)Nc2cccc(C(F)(F)F)c2)c1 | 34 | 4 | 0 | -6 | 13 | -1 | . | . | . | .
O=C(NCc1ccccc1)c1cc(C2CCCCN2C(=O)c2ccccc2)on1 (configuration not stated) | 17 | . | . | -2 | 6 | -1 | . | . | . | .
CC(Cl)=CCn1c(NCCc2ccccc2)nc2c1c(=O)n(C)c(=O)n2C | -20 | . | . | -4 | 4 | 2 | . | . | . | .
Cc1c(NC(=O)c2ccc(N3CCCC3)c([N+](=O)[O-])c2)cccc1-c1nc2ccccc2s1 | . | -6 | 0 | -7 | 4 | 2 | . | . | . | .
Cc1cccnc1C1=NOC(Cc2ccccc2)C(=O)N1CCOc1ccc(F)cc1 (configuration not stated) | -11 | . | . | 1 | 2 | 0 | . | . | . | .
N#CC(C(=O)NCc1ccccc1)c1nc2ccccc2nc1N1CCCC1 (configuration not stated) | 24 | -1 | 0.9* | -5 | -5 | -1 | 102 | 0 | 104 | 0
CC(=O)Nc1ccc(C(=O)OCC(=O)c2ccc(F)cc2)cc1 | . | 8 | 32* | -1 | 9 | -1 | 97 | 0 | 106 | 0
C/C(Cl)=C\C[N+](C)(C)CC(=O)OCCc1ccccc1 | -5 | -7 | 0.5* | 1 | -2 | -1 | 101 | 0 | 96 | 0
CNCc1ccccc1OCC(=O)Nc1ccccc1 | . | 6 | 8.2* | -7 | -3 | 2 | 106 | 0 | 106 | 0
COC(=O)C1=C(C)N(C)C(=NCC2CC2)NC1c1cccc(F)c1 (configuration not stated) | . | . | . | -7 | . | . | . | . | . | .
CN(c1cccnc1)c1ccc(NC(=O)Cc2c[nH]c3ccccc23)cc1-c1ccc(F)c(F)c1 | . | . | . | -7 | . | . | . | . | . | .
COc1cc(C2NC(=O)NC(C)=C2C(=O)OCc2ccc(C)cc2)cc(OC)c1OC (configuration not stated) | . | -1 | 0 | -1 | -6 | -1 | . | . | . | .

Bioassay records (PubChem)
